From PubChem BioAssay
Compounds with a hit are over-represented: about 2.3% of the library has one in this group of screens.
EBNA-1 inhibitor: EBNA-1 DNA-binding inhibitors, primary screen, biochemical, fluorescence polarization; inhibition, % at 14.8 µM; 300,000 tested, 0.34% active; in the data active = inhibition above about 28%
EBV gp42 inh: Epstein-Barr virus gp42 inhibitors, primary screen, biochemical, uHTS, fluorescence polarization. 220,000 tested, 0.42% active. Fluorescence polarization binding assay, mP read-out. inhibition, % (tested at 21.74 µM). AID 1085, 2008; in the data active = inhibition above about 50%
HCV core dimer: inhibitors of HCV core protein dimerization, primary screen, biochemical, TR-FRET, high-throughput; TR-FRET GST/Flag-core106 dimerization, 1536-well; 300,000 tested, 0.33% active; AID 1899, 2009; inhibition, % at 5 µM;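 active = inhibition above the mean of all tested compounds plus 3 SD, set per screening campaign, cut at about 45% in these data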
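test system = GST/Flag-tagged HCV core106 proteins | probe or stimulus = Eu donor and XL665 acceptor anti-tag antibodies | times = compound-protein-antibody incubation 4 h at 22.5 °C | signal = TR-FRET, excitation 340 nm, emission 617 and 671 nm | measure = percent inhibition of core106 dimerization signal | controls = wells lacking GST-core106 and wells with excess unlabelled core106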
ZTA counter: counter-screen for EBNA-1 inhibitors: inhibitors of Epstein-Barr virus ZTA | 320,000 tested, 0.15% active | ZTA-DNA binding, fluorescence polarization | P03206 | inhibition, % at 11 µM | AID 2234; in the data active = inhibition above about 33%
GPR7 antag: GPR7 receptor antagonists, primary screen, cell-based, fluorescence, single concentration. 290,000 tested, 1.1% active. Neuropeptides B/W receptor type 1 (Homo sapiens), P48145. GPR7-expressing cells, fluorescence antagonist assay. inhibition, % at 4.4 µM; in the data active = inhibition above about 16%, passing the limit was not always enough;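 note: cells stimulated with the agonist NPW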
Target sequence (P48145 whole entry, looked up): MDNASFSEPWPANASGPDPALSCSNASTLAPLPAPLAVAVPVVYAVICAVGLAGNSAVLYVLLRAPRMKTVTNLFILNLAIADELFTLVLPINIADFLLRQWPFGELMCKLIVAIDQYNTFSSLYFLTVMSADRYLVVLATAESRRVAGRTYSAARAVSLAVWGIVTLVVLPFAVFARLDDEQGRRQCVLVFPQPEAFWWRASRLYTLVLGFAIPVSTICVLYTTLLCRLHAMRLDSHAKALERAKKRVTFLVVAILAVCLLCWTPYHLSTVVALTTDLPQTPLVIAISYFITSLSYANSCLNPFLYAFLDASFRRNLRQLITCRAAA
HCV NS3 hel inh: inhibitors of HCV NS3 helicase, primary screen, biochemical, Cy5 molecular beacon fluorescence; inhibition, % at 10.9 µM; 290,000 tested, 0.56% active; Hepatitis C virus NS3 helicase; NS3 helicase DNA unwinding; AID 1800, 2009;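 active = inhibition above the mean of all tested compounds plus 3 SD, set per campaign, cut at about 35% in these data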
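Control set: DMSO versus 110 µM thioflavine S; Material: NS3 helicase fragment of HCV; Measured by: Cy5 fluorescence at 0 and 60 min, beacon hairpin quenching; Read-out basis: percent inhibition from t60/t0 fluorescence ratio; Times: reaction time 60 min, 25 °C; Repeats: single replicate; Compound dosing: single dose, 10.9 µM nominal final, DMSO 0.8% final.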
NS3 helicase cf: HCV NS3 helicase inhibitors, retest, confirmation, biochemical, Cy5 molecular beacon fluorescence, triplicate. shares compounds with HCV NS3 hel inh. NS3 helicase DNA unwinding. inhibition, % at 10.9 µM. 1,600 tested, 31% active;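 active = inhibition above the mean of all tested compounds plus 3 SD, cutoff set per campaign, cut at about 36% in these data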
DNA FID counter: compounds displacing fluorescent DNA intercalator, artefact control for HCV NS3 helicase inhibitor project, biochemical, FID fluorescence, triplicate; shares compounds with HCV NS3 hel inh; DNA fluorescent intercalator displacement; inhibition, % at 7.9 µM; 1,600 tested, 4% active; AID 1945, 2009; in the data active = inhibition above about 37%;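 note: higher means more displacement of ethidium bromide from the DNA hairpin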
DNA FID DR: compounds displacing fluorescent intercalator from DNA, dose response, counter-screen for HCV NS3 helicase inhibitor project, biochemical, fluorescence; shares compounds with HCV NS3 hel inh; fluorescent intercalator displacement from DNA; IC50, µM; 120 tested, under 10 active; AID 2172, 2009; call rule not given here
A number is an active result; n = inactive; x = no result shown.

SMILES	EBNA-1 inhibitor	EBV gp42 inh	HCV core dimer	ZTA counter	GPR7 antag	HCV NS3 hel inh	NS3 helicase cf	DNA FID counter	others
CCc1cc2cc(C(=O)N3CCN(c4ccccc4)CC3)sc2s1	n	n	n	n	n	n	x	x
Brc1ccc(NCc2cccc3ccccc23)nc1	n	n	n	n	n	n	x	x
COc1nc(N/N=C/c2cc3c(cc2Br)OCO3)nc(N2CCOCC2)n1	n	n	n	n	n	n	x	x
O=C1/C(=C\c2ccco2)CCC/C1=C\c1ccco1	n	n	n	n	n	48.2	n	n
Cc1cc(S(=O)(=O)Nc2nc(CN3CCOCC3)nc3sc4c(c23)CCCC4)ccc1F	n	n	n	n	n	n	x	x
COc1ccccc1CNCC(=O)Nc1ccccc1-n1cccc1	n	n	n	n	n	n	x	x
CCOc1ccc(N2C(=O)C3Sc4[nH]c(=O)sc4C(/C=C/c4ccccc4)C3C2=O)cc1 (centres undefined)	n	n	n	n	n	36.6	61.8	n	DNA FID DR=n
Cc1nc2c(C(=O)NCc3ccccc3Cl)c[nH]n2c(=O)c1Cl	n	n	n	n	n	55.6	45.6	n
CCOc1ccccc1N(CC(=O)Nc1cccc(OC)c1)S(=O)(=O)c1ccccc1	n	x	n	n	n	n	x	x
O=C(O)c1cc(-c2ccc(/C=c3\sc4nc5ccc(Br)cc5n4c3=O)o2)ccc1Cl	n	x	n	n	n	37.7	72.9	n
CC1(C)CC(=O)C2=C(C1)OC1=C(C(=O)CC(C)(C)C1)C2c1cc([N+](=O)[O-])cc([N+](=O)[O-])c1O	n	n	n	n	n	43	78	n
Cc1ccc(OCc2cc(C(=O)N(C)CCc3nc4ccccc4[nH]3)no2)cc1C	x	x	x	x	n	n	x	x
O=C(Nc1ccc(Nc2ccncc2)cc1)c1ccc(Nc2ccnc3ccc([N+](=O)[O-])cc23)cc1	x	n	x	x	n	52.6	77.8	102.7
COc1ccc(C2=NN(C(=O)CCC(=O)O)C(c3ccc(Br)cc3)C2)cc1 (centres undefined)	n	x	n	n	n	37.9	n	n
O=C(Nc1nnc(-c2ccc3c(c2)CCCC3)o1)c1ccccc1Cl	n	n	n	n	n	49.1	n	n
Cc1cc2c(n1-c1ccc(C(=O)O)cc1)CCCCC2	x	x	x	x	n	54	71	n
Cc1ccc(-n2c(C)cc(=O)cc2C)cc1[N+](=O)[O-]	n	x	n	n	n	n	x	x
Cc1ccc(C(c2cc(Cl)c3cccnc3c2O)N2CCN(C)CC2)cc1 (centres undefined)	n	x	n	n	n	42	70	67
O=C(CCN1C(=O)/C(=C\c2cccs2)SC1=S)NC1=NCCS1	n	n	n	n	n	n	x	x
Cc1ccccc1C(=O)Nc1nnc(SC(C)C)s1	n	n	n	n	n	n	x	x
Nc1ccc(Cl)c[n+]1Cc1cccc2cccnc12	n	n	n	n	n	n	x	x
Cc1cc(/C=N/NC(=O)C(O)(c2ccccc2)c2ccccc2)c(C)n1-c1cccc(C(=O)O)c1	n	n	n	n	n	51.3	72.1	n
COc1ccc2[nH]c3c(C)c4ccncc4c(C)c3c2c1	n	n	n	n	n	42.4	111.8	90.1
COc1cccc(-n2c(SCc3cc(=O)oc4cc(O)c(O)cc34)nc3ccccc3c2=O)c1	n	n	n	n	n	85.9	134.2	n	DNA FID DR=n
Cc1ccc(/C=C2\SC(=S)N(CCC(=O)NNC(=O)c3ccncc3)C2=O)cc1	n	n	n	n	n	n	x	x
